Assays:
[1] = Inhibition of biotinylated PEX5-derived ALSENWAQEFLA binding to Trypanosoma brucei N-terminal His-tagged PEX14 (21 to 84 residues) expressed in Escherichia coli BL21 by Alphascreen assay
Summary of the method: (§1)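 His-tagged PEX14 (21-84) at 3 nM with 10 nM biotinylated peptide in PBS containing 5 mg/mL BSA and 0.01% Tween-80; 5 µg/mL streptavidin donor and nickel chelate acceptor beads; 5% DMSO held constant.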

[2] = Inhibition of biotinylated PEX5-derived ALSENWAQEFLA binding to Trypanosoma cruzi N-terminal His-tagged PEX14 (21 to 84 residues) expressed in Escherichia coli BL21 by Alphascreen assay; summary of the method: as §1
[3] = molecular target: Peroxisomal membrane protein PEX14 (Homo sapiens, UniProt O75381); experiment: Inhibition of biotinylated PEX5-derived ALSENWAQEFLA binding to human N-terminal His-tagged PEX14 (21 to 84 residues) expressed in Escherichia coli BL21 by Alphascreen assay; summary of the method: as §1
Peroxisomal membrane protein PEX14, sequence (O75381 whole entry, stated change not applied, the tested form may be a part): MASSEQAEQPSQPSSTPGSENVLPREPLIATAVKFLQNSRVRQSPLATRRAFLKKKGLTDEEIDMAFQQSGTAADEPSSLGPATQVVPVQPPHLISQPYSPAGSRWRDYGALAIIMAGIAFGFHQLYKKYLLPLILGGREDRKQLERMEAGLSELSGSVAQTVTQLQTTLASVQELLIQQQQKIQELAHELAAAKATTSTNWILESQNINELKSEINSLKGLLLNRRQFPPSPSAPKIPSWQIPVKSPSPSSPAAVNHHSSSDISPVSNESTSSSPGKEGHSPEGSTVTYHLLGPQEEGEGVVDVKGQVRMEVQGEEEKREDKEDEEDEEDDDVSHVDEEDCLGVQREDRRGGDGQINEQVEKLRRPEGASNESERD

[4] = tested on: Trypanosoma brucei brucei; experiment: Antitrypanosomal activity against bloodstream form of Trypanosoma brucei brucei Lister 427 after 66 hrs by Resazurin dye-based fluorescence assay; format: functional, organism-based; conditions: Lister 427, 66 h
[5] = tested on: HepG2; experiment: Cytotoxicity against human HepG2 cells assessed as reduction in cell viability measured after 66 hrs by resazurin dye based fluorescence assay; conditions: HepG2, 66 h
[6] = Selectivity index, ratio of EC50 for human HepG2 cells to EC50 for antitrypanosomal activity against bloodstream form of Trypanosoma brucei brucei Lister 427

EC50 [3] [µM] | EC50 [4] [µM] | Structure (SMILES) | EC50 [1] [µM] | EC50 [2] [µM] | EC50 [5] [µM] | selectivity ratio [6]
166 | 3.58 | COc1ccc(CN2CCc3c(c(C(=O)NCc4cccc5ccccc45)nn3CCN3CCOCC3)C2)c2ccccc12 | 88.1 | 162 | 42 | 11.7
> 1000 | 5.61 | COc1ccc(CN2CCc3nn4c(c3C2)CN(Cc2cccc3ccccc23)C4=O)c2ccccc12 | 103 | 448 | > 50 | > 8.9
> 1000 | 6.42 | COc1ccc(CN2CCc3nn4c(c3C2)C(=O)N(Cc2cccc3ccccc23)CC4)c2ccccc12 | 49.2 | 463 | > 50 | > 7.8

Source: ChEMBL document CHEMBL4376870, “Structure-Activity Relationship in Pyrazolo[4,3-c]pyridines, First Inhibitors of PEX14-PEX5 Protein-Protein Interaction with Trypanocidal Activity” (J Med Chem, 2020)
